Experimental data from ChEMBL document CHEMBL1154352, “Toll-like receptor 7 selective synthetic oligoribonucleotide agonists: synthesis and structure-activity relationship studies” (J Med Chem, 2009).
The source made the active and inactive calls. No cut-off for these calls is given here.

Key:
[1] = target: T1, Toll-like receptor 7 (Homo sapiens) (UniProt Q9NYK1); assay: Activation of human TLR7 expressed in HEK293XL assessed as fold induction of NF-kappaB activity at 50 ug/ml after 18 hrs by reporter gene assay relative to control
T1 sequence (whole entry): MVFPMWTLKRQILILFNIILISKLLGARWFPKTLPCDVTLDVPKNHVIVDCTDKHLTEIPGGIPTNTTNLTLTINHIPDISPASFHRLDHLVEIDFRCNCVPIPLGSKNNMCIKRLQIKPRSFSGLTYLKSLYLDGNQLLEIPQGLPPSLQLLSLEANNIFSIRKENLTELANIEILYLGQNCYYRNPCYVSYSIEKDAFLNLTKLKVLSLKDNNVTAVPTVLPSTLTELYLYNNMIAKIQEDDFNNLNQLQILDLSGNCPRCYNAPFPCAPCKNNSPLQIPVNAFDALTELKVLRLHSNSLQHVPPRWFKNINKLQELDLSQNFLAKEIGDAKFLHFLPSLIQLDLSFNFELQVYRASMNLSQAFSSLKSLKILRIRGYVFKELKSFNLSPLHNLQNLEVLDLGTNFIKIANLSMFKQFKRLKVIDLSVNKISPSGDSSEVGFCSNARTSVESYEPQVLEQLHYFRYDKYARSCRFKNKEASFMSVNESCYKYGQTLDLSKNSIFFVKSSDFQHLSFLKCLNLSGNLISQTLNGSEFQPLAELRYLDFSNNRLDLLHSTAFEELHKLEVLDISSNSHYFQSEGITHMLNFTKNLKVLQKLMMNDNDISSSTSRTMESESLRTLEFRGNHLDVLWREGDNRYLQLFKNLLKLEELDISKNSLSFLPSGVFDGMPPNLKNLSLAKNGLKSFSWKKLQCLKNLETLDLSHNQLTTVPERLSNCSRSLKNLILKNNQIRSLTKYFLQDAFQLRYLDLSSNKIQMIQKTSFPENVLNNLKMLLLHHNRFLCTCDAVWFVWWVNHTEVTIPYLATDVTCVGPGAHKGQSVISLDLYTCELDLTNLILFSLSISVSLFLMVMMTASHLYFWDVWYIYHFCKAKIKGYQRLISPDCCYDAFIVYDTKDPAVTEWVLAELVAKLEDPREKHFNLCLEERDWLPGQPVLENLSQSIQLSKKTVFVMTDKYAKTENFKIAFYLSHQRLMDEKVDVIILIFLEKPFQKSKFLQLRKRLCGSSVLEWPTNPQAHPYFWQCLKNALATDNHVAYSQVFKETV
Outline: (§1)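 HEK293 cells stably expressing human TLR7 or TLR8, transiently transfected with SEAP reporter plasmid; medium replaced, SIMRA compounds added, 18 h incubation. Supernatant SEAP measured by QuantiBlue; expressed as fold increase in NF-κB activity over PBS control. Tabulated data at 50 μg/mL, representative of three independent experiments.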

[2] = target: T2, Toll-like receptor 8 (Homo sapiens) (UniProt Q9NR97); assay: Activation of human TLR8 expressed in HEK293XL assessed as fold induction of NF-kappaB activity at 50 ug/ml after 18 hrs by reporter gene assay relative to control; outline: as §1
T2 sequence (whole entry): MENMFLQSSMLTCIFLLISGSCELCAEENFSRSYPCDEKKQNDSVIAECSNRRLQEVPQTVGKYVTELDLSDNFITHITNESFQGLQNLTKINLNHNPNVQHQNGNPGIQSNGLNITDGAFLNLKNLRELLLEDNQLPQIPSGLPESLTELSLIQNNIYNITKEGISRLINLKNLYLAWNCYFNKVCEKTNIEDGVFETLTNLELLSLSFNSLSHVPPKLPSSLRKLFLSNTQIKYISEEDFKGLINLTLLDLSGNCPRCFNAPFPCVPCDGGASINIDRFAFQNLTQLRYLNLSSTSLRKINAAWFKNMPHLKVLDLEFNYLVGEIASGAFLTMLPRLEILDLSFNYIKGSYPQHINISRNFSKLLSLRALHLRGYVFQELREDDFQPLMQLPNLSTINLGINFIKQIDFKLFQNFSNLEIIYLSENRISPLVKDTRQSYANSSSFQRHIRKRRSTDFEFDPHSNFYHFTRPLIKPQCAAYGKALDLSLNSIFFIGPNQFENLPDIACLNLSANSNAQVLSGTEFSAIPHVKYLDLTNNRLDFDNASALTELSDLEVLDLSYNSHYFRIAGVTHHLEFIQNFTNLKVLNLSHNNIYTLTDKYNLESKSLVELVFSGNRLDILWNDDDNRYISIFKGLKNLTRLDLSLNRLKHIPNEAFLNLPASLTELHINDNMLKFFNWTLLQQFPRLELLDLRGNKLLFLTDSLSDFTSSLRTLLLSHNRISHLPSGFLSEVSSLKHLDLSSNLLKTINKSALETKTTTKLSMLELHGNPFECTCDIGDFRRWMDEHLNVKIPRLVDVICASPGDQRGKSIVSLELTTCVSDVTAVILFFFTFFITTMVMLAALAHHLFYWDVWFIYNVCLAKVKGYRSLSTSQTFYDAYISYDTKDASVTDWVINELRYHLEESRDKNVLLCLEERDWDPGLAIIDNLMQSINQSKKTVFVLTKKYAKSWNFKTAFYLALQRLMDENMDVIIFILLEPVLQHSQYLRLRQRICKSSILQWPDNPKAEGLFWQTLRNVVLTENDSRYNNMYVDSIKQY

[3] = target: Toll-like receptor 3 (Homo sapiens) (UniProt O15455); assay: Activation of human TLR3 expressed in HEK293 assessed as induction of NF-kappaB activity reporter gene assay; type: cell-based
Sequence of Toll-like receptor 3 (Homo sapiens) (O15455 whole entry): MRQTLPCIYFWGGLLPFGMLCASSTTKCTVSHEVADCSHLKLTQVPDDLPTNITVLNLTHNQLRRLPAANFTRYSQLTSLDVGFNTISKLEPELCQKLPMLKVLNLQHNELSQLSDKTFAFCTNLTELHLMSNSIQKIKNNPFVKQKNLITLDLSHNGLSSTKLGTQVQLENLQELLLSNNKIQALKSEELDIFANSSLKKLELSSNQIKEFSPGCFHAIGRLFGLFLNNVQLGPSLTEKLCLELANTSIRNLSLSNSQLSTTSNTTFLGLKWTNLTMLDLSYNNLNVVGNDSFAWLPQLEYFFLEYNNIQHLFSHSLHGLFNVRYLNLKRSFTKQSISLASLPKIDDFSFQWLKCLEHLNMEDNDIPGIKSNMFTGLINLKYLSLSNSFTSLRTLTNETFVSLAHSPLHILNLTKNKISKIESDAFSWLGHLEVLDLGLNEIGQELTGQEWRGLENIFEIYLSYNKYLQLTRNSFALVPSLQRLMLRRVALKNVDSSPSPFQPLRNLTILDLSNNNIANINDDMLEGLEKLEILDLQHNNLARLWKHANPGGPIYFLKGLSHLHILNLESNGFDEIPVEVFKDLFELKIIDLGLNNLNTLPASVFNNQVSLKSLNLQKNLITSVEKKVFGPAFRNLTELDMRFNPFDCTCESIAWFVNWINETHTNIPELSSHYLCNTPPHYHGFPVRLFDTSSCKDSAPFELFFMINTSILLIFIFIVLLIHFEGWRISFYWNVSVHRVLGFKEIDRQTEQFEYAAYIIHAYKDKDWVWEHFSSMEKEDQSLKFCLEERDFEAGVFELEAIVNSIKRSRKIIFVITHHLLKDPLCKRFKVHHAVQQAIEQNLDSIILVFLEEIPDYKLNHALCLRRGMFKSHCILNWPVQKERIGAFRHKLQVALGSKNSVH

Splenocyte = assay: Immunomodulatory activity in C57BL/6 mouse splenocytes bearing TLR7 receptor assessed as IL12 release at 100 ug/ml after 24 hrs by ELISA; type: functional, cell-based
Outline: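 C57BL/6 splenocytes in RPMI 1640 with 10% FBS, penicillin/streptomycin, 2 mM L-glutamine, plated at 5 × 10^6 cells/mL; compounds in PBS added, 37 °C for 24 h. Supernatant IL-12 and IL-6 by ELISA; representative of three independent experiments.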

PBMC [4] = assay: Immunomodulatory activity in human PBMC assessed as induction of TNFalpha at 100 ug/ml after 24 hrs; type: functional, cell-based
Outline: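 Human PBMCs plated at 5 × 10^6 cells/mL; compounds dissolved in PBS added at various concentrations, 37 °C for 24 h. Supernatant cytokines/chemokines quantified with human Luminex multiplex kit.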

PBMC [5] = assay: Immunomodulatory activity in human PBMC assessed as induction of IFN-alpha at 100 ug/ml after 24 hrs

SMILES: Nc1ccn([C@@H]2O[C@H](CO)[C@@H](OP(=O)(S)OC[C@H]3O[C@@H](n4ccc(=O)[nH]c4=O)[C@H](O)[C@@H]3OP(=O)(S)OC[C@H]3O[C@@H](n4ccc5c(=O)[nH]c(N)nc54)[C@H](O)[C@@H]3OP(=O)(S)OC[C@H]3O[C@@H](n4cnc5c(N)ncnc54)[C@H](O)[C@@H]3OP(=O)(S)OC[C@H]3O[C@@H](n4ccc5c(=O)[nH]c(N)nc54)[C@H](O)[C@@H]3OP(=O)(S)OC[C@H]3O[C@@H](n4cnc5c(N)ncnc54)[C@H](O)[C@@H]3OP(=O)(S)OC[C@H]3O[C@@H](n4cnc5c(N)ncnc54)[C@H](O)[C@@H]3OP(=O)(S)OC[C@H]3O[C@@H](n4ccc5c(=O)[nH]c(N)nc54)[C@H](O)[C@@H]3OP(=O)(S)OC[C@H]3O[C@@H](n4ccc(N)nc4=O)[C@H](O)[C@@H]3OP(=O)(S)OC[C@H]3O[C@@H](n4ccc(=O)[nH]c4=O)[C@H](O)[C@@H]3OP(=O)(S)OC[C@H]3O[C@@H](n4ccc(=O)[nH]c4=O)[C@H](O)[C@@H]3OP(=O)(S)OCC(O)COP(=O)(S)O[C@H]3[C@@H](O)[C@H](n4ccc(=O)[nH]c4=O)O[C@@H]3COP(=O)(S)O[C@H]3[C@@H](O)[C@H](n4ccc(=O)[nH]c4=O)O[C@@H]3COP(=O)(S)O[C@H]3[C@@H](O)[C@H](n4ccc(N)nc4=O)O[C@@H]3COP(=O)(S)O[C@H]3[C@@H](O)[C@H](n4ccc5c(=O)[nH]c(N)nc54)O[C@@H]3COP(=O)(S)O[C@H]3[C@@H](O)[C@H](n4cnc5c(N)ncnc54)O[C@@H]3COP(=O)(S)O[C@H]3[C@@H](O)[C@H](n4cnc5c(N)ncnc54)O[C@@H]3COP(=O)(S)O[C@H]3[C@@H](O)[C@H](n4ccc5c(=O)[nH]c(N)nc54)O[C@@H]3COP(=O)(S)O[C@H]3[C@@H](O)[C@H](n4cnc5c(N)ncnc54)O[C@@H]3COP(=O)(S)O[C@H]3[C@@H](O)[C@H](n4ccc5c(=O)[nH]c(N)nc54)O[C@@H]3COP(=O)(S)O[C@H]3[C@@H](O)[C@H](n4ccc(=O)[nH]c4=O)O[C@@H]3COP(=O)(S)O[C@H]3[C@@H](O)[C@H](n4ccc(N)nc4=O)O[C@@H]3CO)[C@H]2O)c(=O)n1 (some centres not stated)
- fold change (FC) [1]: 27.6
- fold change (FC) [2]: 0.4
- Activity [3]: inactive
- Activity (Splenocyte): Active
- Activity (PBMC [4]): 818 pg/mL
- IFN-alpha (PBMC [5]): 123 pg/mL

SMILES: Nc1ccn([C@@H]2O[C@H](CO)[C@@H](OP(=O)(S)OC[C@H]3O[C@@H](n4ccc(=O)[nH]c4=O)[C@H](O)[C@@H]3OP(=O)(S)OC[C@H]3O[C@@H](n4ccc5c(=O)[nH]c(N)nc54)[C@H](O)[C@@H]3OP(=O)(S)OC[C@H]3O[C@@H](n4cnc5c(N)ncnc54)[C@H](O)[C@@H]3OP(=O)(S)OC[C@H]3O[C@@H](n4ccc(N)nc4=O)[C@H](O)[C@@H]3OP(=O)(S)OC[C@H]3O[C@@H](n4ccc5c(=O)[nH]c(N)nc54)[C@H](O)[C@@H]3OP(=O)(S)OC[C@H]3O[C@@H](n4cnc5c(N)ncnc54)[C@H](O)[C@@H]3OP(=O)(S)OC[C@H]3O[C@@H](n4ccc5c(=O)[nH]c(N)nc54)[C@H](O)[C@@H]3OP(=O)(S)OC[C@H]3O[C@@H](n4ccc(N)nc4=O)[C@H](O)[C@@H]3OP(=O)(S)OC[C@H]3O[C@@H](n4ccc(=O)[nH]c4=O)[C@H](O)[C@@H]3OP(=O)(S)OC[C@H]3O[C@@H](n4ccc(=O)[nH]c4=O)[C@H](O)[C@@H]3OP(=O)(S)OCC(O)COP(=O)(S)O[C@H]3[C@@H](O)[C@H](n4ccc(=O)[nH]c4=O)O[C@@H]3COP(=O)(S)O[C@H]3[C@@H](O)[C@H](n4ccc(=O)[nH]c4=O)O[C@@H]3COP(=O)(S)O[C@H]3[C@@H](O)[C@H](n4ccc(N)nc4=O)O[C@@H]3COP(=O)(S)O[C@H]3[C@@H](O)[C@H](n4ccc5c(=O)[nH]c(N)nc54)O[C@@H]3COP(=O)(S)O[C@H]3[C@@H](O)[C@H](n4cnc5c(N)ncnc54)O[C@@H]3COP(=O)(S)O[C@H]3[C@@H](O)[C@H](n4ccc5c(=O)[nH]c(N)nc54)O[C@@H]3COP(=O)(S)O[C@H]3[C@@H](O)[C@H](n4ccc(N)nc4=O)O[C@@H]3COP(=O)(S)O[C@H]3[C@@H](O)[C@H](n4cnc5c(N)ncnc54)O[C@@H]3COP(=O)(S)O[C@H]3[C@@H](O)[C@H](n4ccc5c(=O)[nH]c(N)nc54)O[C@@H]3COP(=O)(S)O[C@H]3[C@@H](O)[C@H](n4ccc(=O)[nH]c4=O)O[C@@H]3COP(=O)(S)O[C@H]3[C@@H](O)[C@H](n4ccc(N)nc4=O)O[C@@H]3CO)[C@H]2O)c(=O)n1 (some centres not stated)
- fold change (FC) [1]: 30
- fold change (FC) [2]: 0.6
- Activity [3]: inactive
- Activity (Splenocyte): Active
- Activity (PBMC [4]): 33.4 pg/mL
- IFN-alpha (PBMC [5]): 106 pg/mL
